Assay [1] has as its target T1, 3-hydroxy-3-methylglutaryl-coenzyme A reductase (Homo sapiens, UniProt P04035).
T1 sequence (P04035 whole entry): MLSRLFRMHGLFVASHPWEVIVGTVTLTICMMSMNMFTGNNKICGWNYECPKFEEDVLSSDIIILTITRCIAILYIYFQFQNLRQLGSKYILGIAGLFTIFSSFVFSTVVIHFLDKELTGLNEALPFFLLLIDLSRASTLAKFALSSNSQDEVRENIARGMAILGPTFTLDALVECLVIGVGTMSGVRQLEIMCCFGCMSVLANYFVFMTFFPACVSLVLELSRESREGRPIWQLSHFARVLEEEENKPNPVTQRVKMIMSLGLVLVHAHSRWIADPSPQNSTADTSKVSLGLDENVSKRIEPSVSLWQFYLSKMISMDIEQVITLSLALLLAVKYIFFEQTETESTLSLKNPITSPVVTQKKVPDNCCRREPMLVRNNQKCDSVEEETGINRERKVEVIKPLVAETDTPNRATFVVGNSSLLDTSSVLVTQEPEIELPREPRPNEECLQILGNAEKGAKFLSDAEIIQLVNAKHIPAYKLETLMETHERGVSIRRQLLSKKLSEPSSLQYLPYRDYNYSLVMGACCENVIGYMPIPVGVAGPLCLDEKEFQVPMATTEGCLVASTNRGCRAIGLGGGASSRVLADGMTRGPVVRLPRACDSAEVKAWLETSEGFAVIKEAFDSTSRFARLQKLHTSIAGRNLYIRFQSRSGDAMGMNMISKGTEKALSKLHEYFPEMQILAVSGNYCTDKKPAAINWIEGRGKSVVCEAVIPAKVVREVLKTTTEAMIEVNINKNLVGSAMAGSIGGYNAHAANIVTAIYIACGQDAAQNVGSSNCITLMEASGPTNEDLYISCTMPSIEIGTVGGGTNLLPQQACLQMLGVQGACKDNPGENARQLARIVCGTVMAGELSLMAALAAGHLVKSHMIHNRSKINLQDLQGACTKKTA
The assay is described as follows: Inhibition of the incorporation of sodium [14C]acetate into cholesterol in HEP G2 cells. The assay is classed as functional, cell-based, HepG2.

Assay [2] concerns Rattus norvegicus. The assay is described as follows: Compound was tested for effect on serum LDL after oral administration of 100 mg/kg in male rats. The format is functional. The procedure, abridged: (§1)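 Male HOE:WISKf (SPF 71) rats, initial body weight over 180 g, n = 10 per group, dosed once daily in the morning by gavage in polyethylene glycol 400 for 7 days; controls received vehicle. Fasted after last dose, bled retroorbitally 24 h later under mild ether. Liver and body weight recorded. Pooled group serum was ultracentrifuged into VLDL (<1.006), LDL (1.006-1.04) and HDL (1.04-1.21). Values are % change versus control.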

In assay [3] the target is T2, 3-hydroxy-3-methylglutaryl-coenzyme A reductase (Rattus norvegicus, UniProt P51639).
T2 sequence (P51639 whole entry): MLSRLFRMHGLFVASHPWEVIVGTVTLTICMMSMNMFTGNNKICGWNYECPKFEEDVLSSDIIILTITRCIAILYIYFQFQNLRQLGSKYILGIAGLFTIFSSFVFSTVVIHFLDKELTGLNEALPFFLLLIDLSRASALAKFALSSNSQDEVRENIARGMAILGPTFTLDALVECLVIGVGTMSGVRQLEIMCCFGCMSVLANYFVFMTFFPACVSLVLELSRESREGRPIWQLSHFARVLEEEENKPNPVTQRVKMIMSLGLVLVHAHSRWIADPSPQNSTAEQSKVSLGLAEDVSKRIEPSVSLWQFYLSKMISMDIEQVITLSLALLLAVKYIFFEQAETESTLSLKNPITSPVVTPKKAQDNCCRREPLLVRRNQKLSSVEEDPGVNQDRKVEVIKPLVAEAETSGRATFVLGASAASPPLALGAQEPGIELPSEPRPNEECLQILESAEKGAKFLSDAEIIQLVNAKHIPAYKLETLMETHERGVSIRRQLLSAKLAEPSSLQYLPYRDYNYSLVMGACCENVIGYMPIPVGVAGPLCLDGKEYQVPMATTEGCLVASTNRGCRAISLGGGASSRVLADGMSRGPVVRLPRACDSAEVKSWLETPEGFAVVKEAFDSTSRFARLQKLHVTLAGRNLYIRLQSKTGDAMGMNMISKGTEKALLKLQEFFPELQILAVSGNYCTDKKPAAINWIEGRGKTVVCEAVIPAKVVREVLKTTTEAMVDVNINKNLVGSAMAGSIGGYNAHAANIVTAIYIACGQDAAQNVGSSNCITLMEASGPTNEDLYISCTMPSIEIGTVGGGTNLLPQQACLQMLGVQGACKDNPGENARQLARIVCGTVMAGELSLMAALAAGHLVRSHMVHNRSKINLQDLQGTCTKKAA
The assay is described as follows: In vitro inhibition of HMG-CoA reductase in solubilized rat liver.

The species named for assay [4] is Rattus norvegicus. The assay is described as follows: Compound was tested for inhibition of microsomal lipid peroxidation and the potency relative to terbufucine was determined. The format is functional. A digest of the protocol:
(§2)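 Rat liver microsomes in 50 mM Tris-HCl pH 7.4 with 100 mM KCl and 6.0 mM MgCl2, final protein 0.4 mg/mL. Peroxidation was started with ADP (2 mM)/FeCl3 (10 μM) plus an NADPH-regenerating system. Incubation 30 min at 37 °C with shaking. Thiobarbituric acid reactive substances were read at 535 nm.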

Assay [5] has as its system Rattus norvegicus. The assay is described as follows: Compound was tested for effect on body weight after oral administration of 100 mg/kg in male rats. The assay is classed as functional. The procedure, abridged:
as §1

For assay [6], the system named is Rattus norvegicus. In words: Compound was tested for effect on serum HDL after oral administration of 100 mg/kg in male rats. The assay is classed as functional. A digest of the protocol: as §1
The target in assay [7] is T3, 3-hydroxy-3-methylglutaryl-coenzyme A reductase (Rattus norvegicus) (UniProt P51639).
T3 sequence (whole entry): T2 sequence (P51639 whole entry)
The assay is described as follows: (§3) Inhibition of HMG-CoA reductase compared to mevinolin. A digest of the protocol: (§4)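 Solubilized, partially purified rat liver HMG-CoA reductase. IC50 from four or five inhibitor concentrations. Relative potency compared IC50 with mevinolin (set to 100), corrected for molecular weight.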

In assay [8] the test system is Rattus norvegicus. In words: Compound was tested for effect on serum VLDL after oral administration of 100 mg/kg in male rats. The format is functional. The procedure, abridged:
as §1

In assay [9] the test system is Rattus norvegicus. In words: Compound was tested for effect on liver weight after oral administration of 100 mg/kg in male rats. The format is functional. The procedure, abridged:
as §1

In assay [10] the target is T4, 3-hydroxy-3-methylglutaryl-coenzyme A reductase (Homo sapiens) (UniProt P04035).
T4 sequence (whole entry): T1 sequence (P04035 whole entry)
Described as §3. The format is functional. The procedure, abridged: as §4

Assay [11] is filed under the species Rattus norvegicus. In words: In vitro inhibition of microsomal lipid peroxidation at 10e-5 M concentration. The assay is classed as functional. The procedure, abridged: as §2
The species named for assay [12] is Sus scrofa. The assay is described as follows: In vitro inhibition of Cu2+ catalyzed LDL oxidation at 10e-5 M conc. The assay is classed as functional. The procedure, abridged: (§5)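 Porcine plasma LDL isolated by sequential ultracentrifugation (density 1.019-1.063 g/mL), dialysed against PBS pH 7.4, then diluted to 0.1 mg/mL protein. Preincubated 1 h at 37 °C under N2 with compound in ethanol. Oxidised with 5 μM Cu2+ for 2 h at 37 °C in air. Fluorescence read at ex 365/em 430 nm.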

The species entered for assay [13] is Sus scrofa. In words: Compound was tested for inhibition of Cu2+ catalyzed LDL oxidation and the potency relative to terbufucine was determined. The format is functional. A digest of the protocol: as §5
Assay [14] deals with Canis familiaris. In words: Tested in vivo for hypocholesterolemic activity by measuring its ability to decrease serum LDL-cholesterol, after oral administration of 5 mg/kg per day for 14 days in male Beagle dogs. The assay is classed as functional, Canis lupus familiaris. The procedure, abridged:
(§6)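 Male beagle dogs (n = 4) given neat compound in gelatine capsules daily at 3:00 p.m.; controls received empty capsules. After an overnight fast, venous blood was drawn at 8:00 a.m. Serum lipoproteins were separated by ultracentrifugation (densities 1.006/1.063/1.21). LDL-cholesterol reported as % change versus control.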

The species named for assay [15] is Rattus norvegicus. In words: In vitro inhibition of microsomal lipid peroxidation. The format is functional. A digest of the protocol: as §2
Assay [16] deals with Canis familiaris. The assay is described as follows: Tested in vivo for hypocholesterolemic activity by measuring its ability to decrease serum LDL-cholesterol, after oral administration of 30 mg/kg per day for 14 days in male Beagle dogs. The assay is classed as functional, Canis lupus familiaris. The procedure, abridged:
as §6

Assay [17] relates to Rattus norvegicus. In words: Compound was tested for effect on serum LDL after oral administration of 30 mg/kg in male rats. The format is functional. The procedure, abridged: as §1
Assay [18] relates to Rattus norvegicus. The assay is described as follows: Compound was tested for effect on body weight after oral administration of 30 mg/kg in male rats. The assay is classed as functional. The procedure, abridged:
as §1

For assay [19], the system named is Rattus norvegicus. In words: Compound was tested for effect on serum VLDL after oral administration of 30 mg/kg in male rats. The assay is classed as functional. A digest of the protocol: as §1
Assay [20] has as its system Rattus norvegicus. In words: Compound was tested for effect on liver weight after oral administration of 30 mg/kg in male rats. The format is functional. A digest of the protocol:
as §1

Assay [21] relates to Rattus norvegicus. The assay is described as follows: Compound was tested for effect on serum HDL after oral administration of 30 mg/kg in male rats. The format is functional. A digest of the protocol: as §1
The species entered for assay [22] is Sus scrofa. The assay is described as follows: In vitro inhibition of Cu2+ catalyzed LDL oxidation. The format is functional. A digest of the protocol:
as §5

A further assay relates to Oryctolagus cuniculus. In words: Tested in vivo for hypocholesterolemic activity by measuring its ability to decrease serum total cholesterol, after oral administration of 75 mg/kg body wt. per day in normolipidemic NZW rabbits; Very potent. On the set-up: dose 75 mg/kg, route oral. The assay is classed as functional, organism-based.
The target of assay [23] is T2, 3-hydroxy-3-methylglutaryl-coenzyme A reductase. The assay is described as follows: In vitro inhibition of solubilized HMG-CoA reductase in rat liver.

Data on four compounds can be found in ChEMBL document CHEMBL1125911, “Synthesis and biological activity of new HMG-CoA reductase inhibitors. 3. Lactones of 6-phenoxy-3,5-dihydroxyhexanoic acids” (J Med Chem, 1991).

As for `CC(C)c1cc(SC(C)(C)Sc2cc(-c3ccc(F)cc3)c(OC[C@H](O)C[C@@H](O)CC(=O)[O-])c(C(C)C)c2)cc(-c2ccc(F)cc2)c1OC[C@H](O)C[C@@H](O)CC(=O)[O-].[Na+].[Na+]`, the IC50 in assay [1] was greater than 1000 nM; in [3], 10 nM. Besides, the Change with Rattus norvegicus [2] is listed as -52%; with Rattus norvegicus [5] it was 5%; in the assay on Rattus norvegicus [6], 9%; with Rattus norvegicus [8], -23%; in the assay on Rattus norvegicus [9], -1%. Besides, the values for the Relative potency (in the assay listed under Rattus norvegicus [4]; in assay [7]; in assay [10]) were less than 0.1, 37 and less than 5, respectively. The same compound registered an inhibition in the assay filed under Rattus norvegicus [11] of less than 10%.

On to `CC(C)c1cc(Sc2ccc(F)cc2)cc(-c2ccc(F)cc2)c1OCC1C[C@@H](O)CC(=O)O1` (stereo not given in full), for which testing at 10 µM in the assay listed under Sus scrofa [12] gave an inhibition of 23%. For the same compound, the Relative potency in the assay listed under Sus scrofa [13] is listed as less than 0.1. For the same compound, the Change was -9% in the assay with Canis familiaris [14] and -21% in the assay with Canis familiaris [16]. Moreover, in the assay filed under Rattus norvegicus [15], the concentration for half-maximal inhibition (IC50) was greater than 10000 nM.

Consider `CC(C)(Sc1cc(C(C)(C)C)c(O)c(C(C)(C)C)c1)Sc1cc(C(C)(C)C)c(O)c(C(C)(C)C)c1` [PROBUCOL], for which the Change is reported as -24% in the assay on Rattus norvegicus [17]; 5% in the assay with Rattus norvegicus [18]; 4% in the assay with Rattus norvegicus [19]; 5% with Rattus norvegicus [20]; -11% in the assay with Rattus norvegicus [21]. The Relative potency in the assay filed under Sus scrofa [13] amounted to 22. This compound also came in with an IC50 in the assay filed under Sus scrofa [22] of 500 nM.

Regarding `CC(C)c1cc(-c2ccc(F)cc2)c(/C=C/[C@@H](O)C[C@@H](O)CC(=O)[O-])c(C(C)C)n1.[Na+]`, the concentration for half-maximal inhibition (IC50) entry was “Very potent” with Oryctolagus cuniculus and 3 nM in assay [23].

What is called IC50 is the concentration that inhibits the measured activity by half. A higher IC50 goes with weaker potency. In general, inhibition refers to the relative decrease from the control value, in per cent. Low readings indicate little suppression, high ones strong suppression.
